Calls of active or inactive are those of the source. The rule behind the calls is not given here.
How the values were obtained:
[1] = tested on: Mus musculus; assay: Anticonvulsant activity in PTZ induced C57BL/6 mouse acute seizure model assessed as seizure score at 3 mg/kg, ip pretreated for 30 mins followed by PTZ injection and measured upto 30 mins by Liittjohann's scale analysis; assay type: functional; conditions: time 60 min, 1 h
How it was run: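 Male C57Bl/6 mice given drug i.p. in saline with 2% Tween-20 and 2% PEG-400 (0.01 mL/g), 30 min before PTZ 100 mg/kg s.c. Observed in Plexiglass boxes for 30 min. Maximal severity scored on the revised Lüttjohann 9-point scale (0–8), latency to maximal seizure recorded. One-way ANOVA with Tukey.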

[2] = tested on: Mus musculus; assay: Anticonvulsant activity in PTZ induced C57BL/6 mouse acute seizure model assessed as seizure score at 0.3 mg/kg, ip pretreated for 30 mins followed by PTZ injection and measured upto 30 mins by Liittjohann's scale analysis; assay type: functional; conditions: time 60 min, 1 h
How it was run: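 Male C57Bl/6 mice, drug in saline with 2% Tween-20 and 2% PEG-400, given i.p. at 0.01 mL/g 30 min before PTZ (100 mg/kg s.c. in saline). Animals watched in clear boxes for 30 min. Maximal severity was scored on the revised Lüttjohann 9-point scale (0 whisker trembling to 8 wild jumping). Group mean reported.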

[3] = biological target: T1, Voltage-gated potassium channel, KQT; KCNQ2(Kv7.2)/KCNQ3(Kv7.3) (Homo sapiens) (UniProt O43526+O43525); assay: Activation of Kv7.2/Kv7.3 channel (unknown origin) expressed in CHO cells at -80 mV measured after 24 hrs by whole cell patch clamp based electrophysiological method; conditions: filed as activator
[4] = biological target: T1, Voltage-gated potassium channel, KQT; KCNQ2(Kv7.2)/KCNQ3(Kv7.3) (Homo sapiens); assay: Activation of Kv7.2/Kv7.3 channel (unknown origin) expressed in CHO cells assessed as half activation potential measured after 24 hrs by whole cell patch clamp based electrophysiological method; conditions: filed as activator
[5] = Toxicity in PTZ induced C57BL/6 mouse acute seizure model assessed as mortality at 1 mg/kg, ip; assay type: organism-based; conditions: in vivo
How it was run: (§1)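 Male C57Bl/6 mice were pretreated i.p. with drug in saline containing 2% Tween-20 and 2% PEG-400, 30 min before PTZ (100 mg/kg s.c.). Vehicle controls received the vehicle alone. Survival was recorded as animals alive at the end of the 60 min observation period after PTZ and expressed as percent (surviving/total) per group.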

[6] = Toxicity in PTZ induced C57BL/6 mouse acute seizure model assessed as in mortality at 0.3 mg/kg, ip; assay type: organism-based; conditions: in vivo; how it was run: as §1
[7] = Photo stability of compound in saline at 10 uM irradiated with UV for 3 hrs by HPLC analysis; assay type: physicochemical; conditions: buffer
How it was run: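 Compounds in DMSO diluted into buffered aqueous solution pH 7.4 to a final 10 µM. Irradiated in 1 cm quartz cells by a 150 W UV lamp at 20 cm for 3 h; dark controls held at 37 °C. Aliquots analysed by UHPLC on C18 with TFA water/ACN gradient: 220 nm for loss of parent, 550 nm for phenazine/phenazinium dimers.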

[8] = biological target: T1, Voltage-gated potassium channel, KQT; KCNQ2(Kv7.2)/KCNQ3(Kv7.3) (Homo sapiens); assay: Activation of Kv7.2/Kv7.3 channel (unknown origin) expressed in CHO cells assessed as leftward shift change in half activation potential at 1 uM measured after 24 hrs by whole cell patch clamp based electrophysiological method; conditions: filed as activator
[9] = biological target: T1, Voltage-gated potassium channel, KQT; KCNQ2(Kv7.2)/KCNQ3(Kv7.3) (Homo sapiens); assay: Activation of Kv7.2/Kv7.3 channel (unknown origin) expressed in CHO cells assessed as slope of fluorescent signal at 10 uM by FluxOR fluorescent dye based assay; assay type: cell-based; conditions: filed as activator
How it was run: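 CHO clone stably expressing Kv7.2/Kv7.3 (PiggyBac, puromycin 4 µg/mL), seeded 1.6 × 10^4 cells/well on poly-D-lysine, assayed 24 h later. FluxOR II thallium flux, wash method, ex 485/em 520 nm. Tl+ stimulus buffer added after 5 s, read every 1 s for 50 s. Initial slope taken from 5–15 s. Vehicle 0.1% DMSO, 10 µM retigabine reference; only runs with Z' > 0.5 kept; ≥3 experiments.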

O=C1c2ccccc2C(Cc2ccncc2)(Cc2ccncc2)c2ccccc21
Activity [1]: 7.3

CC(C)(C)CC(=O)Nc1ccc(NCc2ccc(C(F)(F)F)cc2)c(F)c1N
Activity [2]: 6
Activity [3]: Active
V1/2 [4]: -30.2 mV
Activity [5]: 100%
Activity [6]: 87%

CC(C)(C)CC(=O)Nc1ccc(NCc2ccc(C(F)(F)F)cc2)cc1N1CCCCC1
Stability [7]: Unstable

CCOC(=O)Nc1ccc(NCc2ccc(F)cc2)cc1N
Activity [3]: Active

CC(C)(C)CC(=O)Nc1ccc(NCc2ccc(C(F)(F)F)cc2)cc1N
Stability [7]: Stable

CCCCCCC(=O)Nc1ccc(NCc2ccccc2F)cc1N
Stability [7]: Stable

CCCCCCCC(=O)Nc1ccc(NCc2ccc(C(F)(F)F)cc2)cc1N
Stability [7]: Stable

CC(C)(C)CC(=O)Nc1ccc(NCc2ccc(C(F)(F)F)cc2)cc1N1CCCC1
Stability [7]: Unstable

CCCCCCC(=O)Nc1ccc(NCc2ccc(C(F)(F)F)cc2)cc1N
Stability [7]: Stable

Nc1cc(NCc2ccc(C(F)(F)F)cc2)ccc1NC(=O)CCC1CCCCC1
Stability [7]: Stable

CC(C)(C)CC(=O)Nc1ccc(NCc2c(F)cccc2F)cc1N
Stability [7]: Stable

CCOC(=O)Nc1ccc(NCc2ccc(C(F)(F)F)cc2)c(F)c1N
Activity [3]: Active
delta(V1/2) [8]: 40 mV

CCCCCCC(=O)Nc1ccc(NCc2ccccc2)cc1N
Stability [7]: Stable

CCCCCCC(=O)Nc1ccc(CCc2ccc(C(F)(F)F)cc2)cc1N
Activity [9]: 0.0087

Reference: ChEMBL document CHEMBL5126610, “Beyond Retigabine: Design, Synthesis, and Pharmacological Characterization of a Potent and Chemically Stable Neuronal Kv7 Channel Activator with Anticonvulsant Activity” (J Med Chem, 2022)
